Several values for one entry are separate records, joined by “and”; a condition that tells them apart may be missing. Equal values may be shown once.
What was measured:
[1] = target: T1, Alpha-1D adrenergic receptor (Homo sapiens, UniProt P25100); test: In vitro binding affinity against Alpha-1D adrenergic receptor at recombinant human receptor.; settings: in the assay text read “at recombinant human receptor” for “of human liver microsomes”
T1 sequence (P25100 whole entry): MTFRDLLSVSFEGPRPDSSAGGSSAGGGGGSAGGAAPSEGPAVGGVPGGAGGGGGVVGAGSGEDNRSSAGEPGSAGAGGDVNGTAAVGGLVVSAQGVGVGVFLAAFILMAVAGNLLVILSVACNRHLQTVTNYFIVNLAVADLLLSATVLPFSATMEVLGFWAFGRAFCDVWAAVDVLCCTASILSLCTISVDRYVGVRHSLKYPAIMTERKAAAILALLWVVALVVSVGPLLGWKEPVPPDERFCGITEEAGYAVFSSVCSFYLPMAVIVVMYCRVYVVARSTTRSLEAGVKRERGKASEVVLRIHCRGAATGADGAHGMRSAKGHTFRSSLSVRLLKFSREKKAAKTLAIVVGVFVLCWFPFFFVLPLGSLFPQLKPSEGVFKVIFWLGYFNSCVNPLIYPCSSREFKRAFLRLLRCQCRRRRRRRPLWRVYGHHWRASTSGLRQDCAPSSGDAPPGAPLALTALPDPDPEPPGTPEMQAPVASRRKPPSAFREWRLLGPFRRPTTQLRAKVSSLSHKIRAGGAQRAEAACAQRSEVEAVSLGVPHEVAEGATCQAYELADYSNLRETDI
In short: (§1)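 Radioligand displacement on membranes from cultured cells expressing recombinant human α1a, α1b or α1d adrenoceptors, using [³H]prazosin as radioligand; Ki values reported.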

[2] = target: T2, Alpha-1A adrenergic receptor (Homo sapiens, UniProt P35348); test: In vitro binding affinity against Alpha-1A adrenergic receptor […].; in short: as §1
T2 sequence (P35348 whole entry): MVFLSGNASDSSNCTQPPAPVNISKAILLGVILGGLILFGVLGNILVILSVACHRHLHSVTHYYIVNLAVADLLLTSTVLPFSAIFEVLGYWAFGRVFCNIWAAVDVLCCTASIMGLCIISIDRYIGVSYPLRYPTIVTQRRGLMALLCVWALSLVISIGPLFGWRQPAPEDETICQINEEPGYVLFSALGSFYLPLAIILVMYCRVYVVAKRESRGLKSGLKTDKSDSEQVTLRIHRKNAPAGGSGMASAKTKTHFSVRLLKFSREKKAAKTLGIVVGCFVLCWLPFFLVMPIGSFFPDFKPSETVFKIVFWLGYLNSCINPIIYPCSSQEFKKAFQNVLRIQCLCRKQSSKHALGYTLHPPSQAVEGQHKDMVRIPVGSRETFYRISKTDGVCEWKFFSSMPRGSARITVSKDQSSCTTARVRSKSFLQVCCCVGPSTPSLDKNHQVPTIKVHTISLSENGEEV

[3] = Fold selectivity against alpha 1A adrenergic receptor over alpha 2A, 2B and 2C adrenergic receptors
In short: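 Ki ratio derived from radioligand displacement at recombinant human adrenoceptors: α1a with [³H]prazosin, and α2a, α2b and α2c with [³H]rauwolscine, on membranes from cultured cells.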

[4] = target: T3, Alpha-1B adrenergic receptor (Homo sapiens, UniProt P35368); test: In vitro binding affinity against Alpha-1B adrenergic receptor at recombinant human receptor.
T3 sequence (P35368 whole entry): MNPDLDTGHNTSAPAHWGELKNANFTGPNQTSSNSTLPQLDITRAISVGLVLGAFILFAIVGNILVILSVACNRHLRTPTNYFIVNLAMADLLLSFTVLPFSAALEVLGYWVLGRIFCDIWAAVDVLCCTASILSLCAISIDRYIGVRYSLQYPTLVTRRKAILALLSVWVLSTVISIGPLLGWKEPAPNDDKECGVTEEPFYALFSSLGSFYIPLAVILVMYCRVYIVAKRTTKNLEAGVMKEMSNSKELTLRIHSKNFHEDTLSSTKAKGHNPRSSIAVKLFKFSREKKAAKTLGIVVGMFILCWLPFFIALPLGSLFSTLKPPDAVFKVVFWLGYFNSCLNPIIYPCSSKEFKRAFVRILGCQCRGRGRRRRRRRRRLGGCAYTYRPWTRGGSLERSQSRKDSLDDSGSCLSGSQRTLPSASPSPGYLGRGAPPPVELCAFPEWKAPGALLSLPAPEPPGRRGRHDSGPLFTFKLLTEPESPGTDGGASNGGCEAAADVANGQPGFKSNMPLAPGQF

[5] = species: Rattus norvegicus; test: Duration of action in rat.; type: ADME, organism-based; settings: in vivo
In short: (§2)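 In rats, phenylephrine-induced contraction of the prostate was measured in vivo. Antagonist potency is expressed as AD₅₀ in µg/kg. Duration of action is given in hours.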

[6] = target: T4, Alpha-1A adrenergic receptor (Rattus norvegicus) (UniProt P43140); test: (§3) Binding affinity radioligand)
T4 sequence (whole entry): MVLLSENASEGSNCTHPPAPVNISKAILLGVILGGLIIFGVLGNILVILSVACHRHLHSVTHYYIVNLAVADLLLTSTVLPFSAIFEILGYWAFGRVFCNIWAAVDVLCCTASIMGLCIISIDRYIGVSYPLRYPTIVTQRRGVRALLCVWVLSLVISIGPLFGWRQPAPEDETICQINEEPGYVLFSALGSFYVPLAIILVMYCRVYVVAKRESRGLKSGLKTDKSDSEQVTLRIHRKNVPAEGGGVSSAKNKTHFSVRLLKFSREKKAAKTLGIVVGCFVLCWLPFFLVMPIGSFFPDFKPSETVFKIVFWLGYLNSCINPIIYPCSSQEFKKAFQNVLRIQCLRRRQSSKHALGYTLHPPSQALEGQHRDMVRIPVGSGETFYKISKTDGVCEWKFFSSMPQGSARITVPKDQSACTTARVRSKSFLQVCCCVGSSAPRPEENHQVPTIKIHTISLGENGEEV

[7] = target: Adrenergic receptor alpha-1 (Rattus norvegicus) (UniProt P15823+P23944+P43140); test: as §3; type: protein assay
Sequence of Adrenergic receptor alpha-1 (Rattus norvegicus) (P15823 whole entry, looked up, one chain of several): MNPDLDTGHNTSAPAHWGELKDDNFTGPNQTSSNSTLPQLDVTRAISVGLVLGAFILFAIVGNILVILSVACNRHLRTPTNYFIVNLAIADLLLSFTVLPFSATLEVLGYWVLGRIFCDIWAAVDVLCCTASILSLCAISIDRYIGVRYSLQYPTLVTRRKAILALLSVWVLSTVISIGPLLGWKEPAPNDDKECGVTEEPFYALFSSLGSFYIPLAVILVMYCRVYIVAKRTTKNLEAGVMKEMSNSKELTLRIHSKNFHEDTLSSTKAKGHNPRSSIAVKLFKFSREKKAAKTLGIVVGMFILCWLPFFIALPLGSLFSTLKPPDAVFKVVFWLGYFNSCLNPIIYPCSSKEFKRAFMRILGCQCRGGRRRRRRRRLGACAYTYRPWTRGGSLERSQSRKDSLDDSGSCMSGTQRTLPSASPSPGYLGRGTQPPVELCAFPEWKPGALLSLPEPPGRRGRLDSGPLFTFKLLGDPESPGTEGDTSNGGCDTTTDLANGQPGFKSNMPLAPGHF
Sequence of Adrenergic receptor alpha-1 (Rattus norvegicus) (P23944 whole entry, looked up, one chain of several): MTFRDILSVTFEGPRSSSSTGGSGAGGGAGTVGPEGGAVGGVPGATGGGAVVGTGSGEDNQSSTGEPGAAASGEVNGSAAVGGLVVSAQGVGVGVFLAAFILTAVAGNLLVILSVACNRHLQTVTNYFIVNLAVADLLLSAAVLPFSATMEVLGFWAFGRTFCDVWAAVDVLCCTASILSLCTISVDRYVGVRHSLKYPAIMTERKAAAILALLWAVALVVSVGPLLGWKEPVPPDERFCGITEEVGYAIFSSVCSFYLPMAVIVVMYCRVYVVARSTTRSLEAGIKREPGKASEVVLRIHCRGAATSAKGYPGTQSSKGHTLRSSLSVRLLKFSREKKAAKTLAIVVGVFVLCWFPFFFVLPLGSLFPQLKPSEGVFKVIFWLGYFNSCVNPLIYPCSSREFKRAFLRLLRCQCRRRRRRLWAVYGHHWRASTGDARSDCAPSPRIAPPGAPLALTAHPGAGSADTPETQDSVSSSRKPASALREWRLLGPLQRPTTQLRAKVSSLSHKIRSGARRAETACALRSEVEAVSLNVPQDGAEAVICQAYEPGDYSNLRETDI

[8] = species: Rattus norvegicus; test: Inhibition of phenylephrine induced contraction of the rat prostate.; type: functional, Prostate gland; in short: as §2
[9] = oral bioavailability in dog; type: ADME, organism-based, Canis lupus familiaris; settings: in vivo
[10] = oral bioavailability in rat; type: ADME, organism-based; settings: in vivo
In short: (§4)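 In rats, the compound was given at 3 mg/kg iv and 10 mg/kg po. Plasma AUC was measured for each route, with oral bioavailability and plasma half-life derived from the plasma profiles.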

[11] = Plasma half life in dog; type: ADME, organism-based, Canis lupus familiaris
[12] = Plasma half life in rat; type: ADME, organism-based; in short: as §4
[13] = target: Mu-type opioid receptor (Homo sapiens, UniProt P35372); test: Binding affinity against opioid receptor using [3H]-DAMGO as radioligand.
Sequence of Mu-type opioid receptor (P35372 whole entry): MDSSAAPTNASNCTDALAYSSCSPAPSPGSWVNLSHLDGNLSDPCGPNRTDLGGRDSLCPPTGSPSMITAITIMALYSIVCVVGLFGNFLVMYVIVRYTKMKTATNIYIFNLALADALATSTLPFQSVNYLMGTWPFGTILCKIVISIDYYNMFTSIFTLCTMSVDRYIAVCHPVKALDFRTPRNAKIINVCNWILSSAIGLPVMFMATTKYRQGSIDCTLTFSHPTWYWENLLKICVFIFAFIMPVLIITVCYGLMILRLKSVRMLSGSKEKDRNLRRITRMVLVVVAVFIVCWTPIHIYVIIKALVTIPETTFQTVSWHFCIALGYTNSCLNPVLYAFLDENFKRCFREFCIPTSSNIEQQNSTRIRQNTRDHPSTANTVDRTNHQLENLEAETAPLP

SMILES | Ki [1] | Ki [2] | Fold selectivity [3] | Ki [4] | also measured
CCC1=C(C(N)=O)C(c2ccc(F)cc2F)N(C(=O)NCCCN2CCN(c3ccccc3C(N)=O)CC2)C(=O)N1 (configuration not stated) | 1100 nM | 1.3 nM | > 600 | 720 nM | –
COC(=O)C1=C(C)NC(=O)N(C(=O)NCCCN2CCN(c3ccccc3C(N)=O)CC2)C1c1cc(F)c(F)c(F)c1 (configuration not stated) | 140 nM | 0.3 nM | > 430 | 58 nM | –
COC(=O)C1=C(C)NC(=O)N(C(=O)NCCCN2CCN(c3ccccc3Cl)CC2)C1c1ccc(F)c(F)c1 (configuration not stated) | 14 nM | 0.2 nM | > 190 | 15 nM | –
COCC1=C(C(=O)OC)C(c2ccc(F)c(F)c2)N(C(=O)NCCCN2CCN(c3ccccc3C(N)=O)CC2)C(=O)N1 (configuration not stated) | 140 nM | 0.1 nM | > 4500 | 100 nM | –
COC(=O)C1=C(C)NC(=O)N(C(=O)NCCCN2CCN(c3ccccc3[N+](=O)[O-])C[C@H]2C)C1c1ccc(F)c(F)c1 (some centres not stated) | 28 nM | 0.05 nM | > 1600 | 13 nM | –
CCC1=C(C(N)=O)C(c2ccc(F)c(F)c2)N(C(=O)NCCCN2CCC(C(=O)OC)(c3ccccc3)CC2)C(=O)N1 (configuration not stated) | – | – | > 3200 | – | Duration of action [5]: > 4 h; Kb [6]: 0.4 nM; Kb [7]: > 1000 nM; AD50 [8]: 0.02 mg/kg
CC(=O)C1=C(C)NC(=O)N(C(=O)NCCCN2CCN(c3ccccc3C(N)=O)CC2)C1c1ccc(F)c(F)c1 (configuration not stated) | 290 nM | 0.7 nM | > 70 | 170 nM | –
COC(=O)C1=C(C)NC(=O)N(C(=O)NCCCN2CCN(c3cccc(Cl)c3)CC2)C1c1ccc(F)c(F)c1 (configuration not stated) | 37 nM | 0.7 nM | > 195 | 8.4 nM | –
CC(=O)C1=C(C)NC(=O)N(C(=O)NCCCN2CCN(c3ccccc3C(N)=O)CC2)C1c1cc(F)c(F)c(F)c1 (configuration not stated) | 390 nM | 0.4 nM | > 160 | 220 nM | –
CCOc1ccccc1N1CCN(CCCNC(=O)N2C(=O)NC(C)=C(C(=O)OC)C2c2ccc(F)c(F)c2)CC1 (configuration not stated) | 14 nM | 0.1 nM | > 210 | 8.8 nM | –
COC(=O)C1=C(C)NC(=O)N(C(=O)NCCCN2CCN(c3ccccc3O)CC2)C1c1ccc(F)c(F)c1 (configuration not stated) | 31 nM | 0.6 nM | > 65 | 16 nM | –
COC(=O)C1=C(C)NC(=O)N(C(=O)NCCCN2CCN(c3ccccc3C)CC2)C1c1ccc(F)c(F)c1 (configuration not stated) | 9.8 nM | 0.3 nM | > 110 | 17 nM | –
COC(=O)C1=C(C)NC(=O)N(C(=O)NCCCN2CCN(c3ccc(OC)cc3C)CC2)C1c1ccc(F)c(F)c1 (configuration not stated) | 610 nM | 16 nM | > 20 | 510 nM | –
COC(=O)C1=C(C)NC(=O)N(C(=O)NCCCN2CCN(c3ccccc3C(N)=O)CC2)C1c1ccc(F)c(F)c1 (configuration not stated) | 250 nM and 310 nM | 0.12 nM and 0.26 nM | > 3000 | 190 nM and 135 nM | bioavailability [9]: 4%; bioavailability [10]: 13%; Duration of action [5]: > 4 h; half-life [11]: 2.4 h; half-life [12]: 2 h; Kb [6]: 0.3 nM; Ki [13]: > 30000 nM; AD50 [8]: 0.022 mg/kg
COC(=O)C1=C(C)NC(=O)N(C(=O)NCCCN2CCN(c3ccc(OC)cc3)CC2)C1c1ccc(F)c(F)c1 (configuration not stated) | 480 nM | 14 nM | > 15 | 410 nM | –
COC(=O)C1=C(C)NC(=O)N(C(=O)NCCCN2CCN(c3ccc(Cl)cc3)CC2)C1c1ccc(F)c(F)c1 (configuration not stated) | 52 nM | 0.8 nM | > 65 | 17 nM | –
CCC1=C(C(=O)OC)C(c2ccc(F)cc2F)N(C(=O)NCCCN2CCN(c3ccccc3C(N)=O)CC2)C(=O)N1 (configuration not stated) | 91 nM | 0.1 nM | > 1900 | 32 nM | –
COC(=O)C1=C(C)NC(=O)N(C(=O)NCCCN2CCN(c3cccc(C(F)(F)F)c3)CC2)C1c1ccc(F)c(F)c1 (configuration not stated) | 120 nM | 4.9 nM | > 60 | 43 nM | –
COC(=O)C1=C(C)NC(=O)N(C(=O)NCCCN2CCN(c3ccccc3C#N)CC2)C1c1ccc(F)c(F)c1 (configuration not stated) | 12 nM and 15 nM | 0.1 nM and 0.08 nM | > 1300 | 15 nM | –
COC(=O)C1=C(C)NC(=O)N(C(=O)NCCCN2CCN(c3ccccc3[N+](=O)[O-])C[C@@H]2C)C1c1ccc(F)c(F)c1 (some centres not stated) | 34 nM | 0.02 nM | > 17000 | 49 nM | –
COC(=O)C1=C(C)NC(=O)N(C(=O)NCCCN2CCN(c3ccccc3[N+](=O)[O-])CC2)C1c1ccc(F)c(F)c1 (configuration not stated) | 32 nM | 0.01 nM | > 23000 | 23 nM | –
COCC1=C(C(=O)OC)C(c2cc(F)c(F)cc2F)N(C(=O)NCCCN2CCN(c3ccccc3C(N)=O)CC2)C(=O)N1 (configuration not stated) | 190 nM | 0.1 nM | > 660 | 130 nM | –
COC(=O)C1=C(C)NC(=O)N(C(=O)NCCCN2CCN(c3ccccc3OC)CC2)C1c1ccc(F)c(F)c1 (configuration not stated) | 31 nM | 0.1 nM | > 360 | 18 nM | –
COC(=O)C1=C(C)NC(=O)N(C(=O)NCCCN2CCN(c3ccccc3)CC2)C1c1ccc(F)c(F)c1 (configuration not stated) | 21 nM | 0.2 nM | > 55 | 7.5 nM | –
COC(=O)C1=C(C)NC(=O)N(C(=O)NCCCN2CCN(c3ccc(C(C)=O)cc3)CC2)C1c1ccc(F)c(F)c1 (configuration not stated) | 1800 nM | 430 nM | > 2 | 1300 nM | –
COC(=O)C1=C(C)NC(=O)N(C(=O)NCCCN2CCN(c3ccccc3C(=O)OC)CC2)C1c1ccc(F)c(F)c1 (configuration not stated) | 30 nM | 0.2 nM | > 85 | 25 nM | –
COC(=O)C1=C(C)NC(=O)N(C(=O)NCCCN2CCN(c3cccc([N+](=O)[O-])c3)CC2)C1c1ccc(F)c(F)c1 (configuration not stated) | 340 nM | 12 nM | > 40 | 150 nM | –
